The record followed here is ChEMBL document CHEMBL3853336, “Novel selective glucocorticoid receptor agonists (SEGRAs) with a covalent warhead for long-lasting inhibition” (Bioorg Med Chem Lett, 2016).

The target in test [1] is T1, Glucocorticoid receptor (Homo sapiens) (UniProt P04150).
T1 sequence (whole entry): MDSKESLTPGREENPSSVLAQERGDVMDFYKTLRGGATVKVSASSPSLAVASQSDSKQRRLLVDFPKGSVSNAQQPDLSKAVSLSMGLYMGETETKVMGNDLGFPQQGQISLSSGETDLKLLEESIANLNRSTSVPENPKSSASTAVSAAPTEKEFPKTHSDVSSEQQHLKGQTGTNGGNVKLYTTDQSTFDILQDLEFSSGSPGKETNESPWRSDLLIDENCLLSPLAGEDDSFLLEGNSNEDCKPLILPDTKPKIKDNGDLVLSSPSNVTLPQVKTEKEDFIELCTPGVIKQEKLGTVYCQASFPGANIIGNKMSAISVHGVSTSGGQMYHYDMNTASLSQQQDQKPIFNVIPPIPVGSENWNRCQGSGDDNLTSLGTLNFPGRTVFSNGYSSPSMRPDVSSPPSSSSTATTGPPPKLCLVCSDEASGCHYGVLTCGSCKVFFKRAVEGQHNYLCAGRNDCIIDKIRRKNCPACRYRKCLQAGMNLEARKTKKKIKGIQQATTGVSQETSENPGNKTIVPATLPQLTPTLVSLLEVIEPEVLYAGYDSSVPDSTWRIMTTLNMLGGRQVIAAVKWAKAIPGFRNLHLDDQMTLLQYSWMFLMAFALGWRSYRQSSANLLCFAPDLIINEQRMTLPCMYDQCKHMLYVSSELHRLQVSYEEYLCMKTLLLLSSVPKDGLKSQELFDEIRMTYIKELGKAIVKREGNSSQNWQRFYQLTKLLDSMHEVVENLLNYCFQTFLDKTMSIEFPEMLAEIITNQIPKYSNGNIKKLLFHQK
Briefly: Displacement of [3H]-dexamethasone from GR receptor in human IM-9 cytosolic extracts at 100 nM preincubated for 6 hrs followed by washout and second incubation with [3H]-dexamethasone for 1 hr relative to control. An outline of the steps: (§1)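 IM-9 cytosol (240 µg/assay) preincubated 6 h with ligand (100 nM, or 60 nM for cortisol). Unbound ligand was stripped with activated charcoal and centrifugation, then 3 nM [3H]-dexamethasone was added. Binding was read after 1, 2, 3, 4, 16 or 24 h of second incubation as % inhibition of control specific binding, in duplicate.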

Test [2] concerns the target T1, Glucocorticoid receptor (Homo sapiens). Briefly: Displacement of [3H]-dexamethasone from GR receptor in human IM-9 cytosolic extracts at 100 nM preincubated for 6 hrs followed by washout and second incubation with [3H]-dexamethasone for 2 hrs relative to control. The essentials:
as §1
Background: In a radioligand displacement assay an active substance lowers the binding of a labelled ligand.

Test [3] has the same target. Briefly: Displacement of [3H]-dexamethasone from GR receptor in human IM-9 cytosolic extracts at 100 nM preincubated for 6 hrs followed by washout and second incubation with [3H]-dexamethasone for 3 hrs relative to control. An outline of the steps:
as §1

For test [4] the target is unchanged. Briefly: Displacement of [3H]-dexamethasone from GR receptor in human IM-9 cytosolic extracts at 100 nM preincubated for 6 hrs followed by washout and second incubation with [3H]-dexamethasone for 16 hrs relative to control. An outline of the steps: as §1
Test [5] shares this target. Briefly: Displacement of [3H]-dexamethasone from GR receptor in human IM-9 cytosolic extracts at 100 nM preincubated for 6 hrs followed by washout and second incubation with [3H]-dexamethasone for 24 hrs relative to control. An outline of the steps: as §1
For test [6] the target is unchanged. Briefly: Displacement of [3H]-dexamethasone from GR receptor in human IM-9 cytosolic extracts at 100 nM preincubated for 6 hrs followed by [3H]-dexamethasone addition relative to control.
The target is the same in test [7]. Briefly: Displacement of [3H]-dexamethasone from GR receptor in human IM-9 cytosolic extracts using buffer solution without beta-mercaptoethanol at 100 nM preincubated for 6 hrs followed by washout and second incubation with [3H]-dexamethasone for 1 hr relative to control. The essentials: (§2)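 Repeat of the wash-out protocol in buffers free of β-mercaptoethanol, with a second batch of dexamethasone mesylate. IM-9 cytosol (240 µg/assay) preincubated 6 h at 100 nM (cortisol 60 nM), charcoal-stripped and centrifuged, then given 3 nM [3H]-dexamethasone. Binding was read before wash-out or at 1–24 h as % inhibition of control, in duplicate.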

Test [8] shares this target. Briefly: Displacement of [3H]-dexamethasone from GR receptor in human IM-9 cytosolic extracts using buffer solution without beta-mercaptoethanol at 100 nM preincubated for 6 hrs followed by washout and second incubation with [3H]-dexamethasone for 3 hrs relative to control. The essentials: as §2
For test [9] the target is unchanged. Briefly: Displacement of [3H]-dexamethasone from GR receptor in human IM-9 cytosolic extracts using buffer solution without beta-mercaptoethanol at 100 nM preincubated for 6 hrs followed by washout and second incubation with [3H]-dexamethasone for 4 hrs relative to control. An outline of the steps:
as §2

The target is the same in test [10]. Briefly: Displacement of [3H]-dexamethasone from GR receptor in human IM-9 cytosolic extracts using buffer solution without beta-mercaptoethanol at 100 nM preincubated for 6 hrs followed by washout and second incubation with [3H]-dexamethasone for 16 hrs relative to control. The essentials:
as §2

Test [11] has the same target. Briefly: Displacement of [3H]-dexamethasone from GR receptor in human IM-9 cytosolic extracts using buffer solution without beta-mercaptoethanol at 100 nM preincubated for 6 hrs followed by washout and second incubation with [3H]-dexamethasone for 24 hrs relative to control. The essentials:
as §2

Test [12] shares this target. Briefly: Displacement of [3H]-dexamethasone from GR receptor in human IM-9 cytosolic extracts using buffer solution without beta-mercaptoethanol at 100 nM preincubated for 6 hrs followed by [3H]-dexamethasone addition relative to control. An outline of the steps:
as §2

Test [13] shares this target. Briefly: Displacement of [3H]-dexamethasone from human GR receptor at 1 uM relative to control. An outline of the steps: (§3)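 Human GR radioligand binding with soluble receptor from IM-9 cells and 1.5 nM [3H]-dexamethasone, with test ligand at 1 µM or 0.1 µM. Specific binding reported as % inhibition of control, in duplicate.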
The target is the same in test [14]. Briefly: Displacement of [3H]-dexamethasone from human GR receptor at 0.1 uM relative to control. The essentials:
as §3

The target is the same in test [15]. Briefly: Displacement of [3H]-dexamethasone from GR receptor in human IM-9 cytosolic extracts at 100 nM preincubated for 6 hrs followed by washout and second incubation with [3H]-dexamethasone for 4 hrs relative to control. The essentials:
as §1

Test [16] shares this target. Briefly: Displacement of [3H]-dexamethasone from GR receptor in human IM-9 cytosolic extracts using buffer solution without beta-mercaptoethanol at 100 nM preincubated for 6 hrs followed by washout and second incubation with [3H]-dexamethasone for 2 hrs relative to control. An outline of the steps: as §2
Test [17] has the same target. Briefly: Displacement of [3H]-dexamethasone from GR receptor in human IM-9 cytosolic extracts at 60 nM preincubated for 6 hrs followed by washout and second incubation with [3H]-dexamethasone for 1 hr relative to control. An outline of the steps: as §1
Test [18] shares this target. Briefly: Displacement of [3H]-dexamethasone from GR receptor in human IM-9 cytosolic extracts at 60 nM preincubated for 6 hrs followed by washout and second incubation with [3H]-dexamethasone for 2 hrs relative to control. An outline of the steps:
as §1

Test [19] has the same target. Briefly: Displacement of [3H]-dexamethasone from GR receptor in human IM-9 cytosolic extracts at 60 nM preincubated for 6 hrs followed by washout and second incubation with [3H]-dexamethasone for 3 hrs relative to control. The essentials:
as §1

Test [20] has the same target. Briefly: Displacement of [3H]-dexamethasone from GR receptor in human IM-9 cytosolic extracts at 60 nM preincubated for 6 hrs followed by washout and second incubation with [3H]-dexamethasone for 4 hrs relative to control. An outline of the steps:
as §1

Test [21] shares this target. Briefly: Displacement of [3H]-dexamethasone from GR receptor in human IM-9 cytosolic extracts at 60 nM preincubated for 6 hrs followed by washout and second incubation with [3H]-dexamethasone for 16 hrs relative to control. The essentials:
as §1

The target is the same in test [22]. Briefly: Displacement of [3H]-dexamethasone from GR receptor in human IM-9 cytosolic extracts at 60 nM preincubated for 6 hrs followed by washout and second incubation with [3H]-dexamethasone for 24 hrs relative to control. The essentials: as §1
The target is the same in test [23]. Briefly: Displacement of [3H]-dexamethasone from GR receptor in human IM-9 cytosolic extracts at 60 nM preincubated for 6 hrs followed by [3H]-dexamethasone addition relative to control.
For test [24] the target is unchanged. Briefly: Displacement of [3H]-dexamethasone from GR receptor in human IM-9 cytosolic extracts using buffer solution without beta-mercaptoethanol at 60 nM preincubated for 6 hrs followed by washout and second incubation with [3H]-dexamethasone for 16 hrs relative to control. The essentials: as §2
Test [25] has the same target. Briefly: Displacement of [3H]-dexamethasone from GR receptor in human IM-9 cytosolic extracts using buffer solution without beta-mercaptoethanol at 60 nM preincubated for 6 hrs followed by washout and second incubation with [3H]-dexamethasone for 24 hrs relative to control. An outline of the steps:
as §2

Test [26] has the same target. Briefly: Displacement of [3H]-dexamethasone from GR receptor in human IM-9 cytosolic extracts using buffer solution without beta-mercaptoethanol at 60 nM preincubated for 6 hrs followed by [3H]-dexamethasone addition relative to control. The essentials:
as §2

Take `C[C@@H]1C[C@H]2[C@@H]3CCC4=CC(=O)C=C[C@]4(C)[C@@]3(F)[C@@H](O)C[C@]2(C)[C@@]1(O)C(=O)COS(C)(=O)=O`: the inhibition in [1] worked out at 7%; in test [2], 3%; in test [3] it was 7%; in test [4], 13%; in test [5], 23%; in test [6] it was 93%. Also, the inhibition in [7] is 3%; in test [8], -2%; in test [9], 3%; in test [10], 46%; in [11], 13%; in test [12] it was 93%.
For `C=CC(=O)Nc1ccc(Cl)c(C(=O)N(CC)CC(O)(CNC(=O)c2cnn(-c3ccc(F)cc3)c2N)C(F)(F)F)c1Cl` (configuration not stated), the inhibition in test [13] is 96%; in test [14], 74%; in test [1], 21%; in test [2], 17%; in test [3] it was 24%; in [15], 6%. The inhibition in test [4] is 31%; in [6], 74%; in [9], -10%; in test [10], -5%; in test [11], -2%; in test [12], 74%.
Regarding `CCN(CC(O)(CNC(=O)c1cnn(-c2ccc(F)cc2)c1N)C(F)(F)F)C(=O)c1c(Cl)ccc(NC(=O)CCl)c1Cl` (configuration not stated), the inhibition in test [13] is 92%; in test [14] it was 78%; in [1], -4%; in test [4], 1%; in [5] it was 2%; in [6], 78%. Further, the inhibition in test [7] is -1%; in test [16], -8%; in [8], -6%; in test [9], 0%; in test [10], 37%; in [11], 8%. Also, the inhibition in test [12] stood at 78%.
In the case of `C[C@]12CCC(=O)C=C1CC[C@@H]1[C@@H]2[C@@H](O)C[C@@]2(C)[C@H]1CC[C@]2(O)C(=O)CO`, the inhibition in [17] was 3%; in test [18], 6%; in test [19], 4%; in test [20], -1%; in test [21], 5%; in test [22] it was 12%. For the same molecule, the inhibition in [23] was 69%; in test [24] it was 16%; in test [25] it was -8%; in [26], 69%.

As a reminder, the inhibition is the drop in the measured response relative to a control, in per cent.
